Data published in ChEMBL document CHEMBL5674880 (PLoS One, 2018).
pIC50: −log10 of the molar value.

Key:
[1] = biological target: Histone-lysine N-methyltransferase SMYD3 (Homo sapiens, UniProt Q9H7B4); test: Inhibition of SMYD3 (unknown origin)
[2] = test system: EB-3; test: Antiproliferative activity against human EB-3 cells in 2D growth culture; format: functional, cell-based
In short: (§1)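 2D monolayer proliferation screen across the 240-line Eurofins Oncopanel of human cancer cell lines (mycoplasma-negative, STR-verified). Compound was titrated to a highest tested concentration of 25 μM. Values are the mean of three replicates.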

[3] = test system: ES-2; test: Antiproliferative activity against human ES-2 cells in 2D growth culture; format: functional, cell-based; in short: as §1
[4] = Antiproliferative activity against human HLF cells in 3D growth culture; format: functional, cell-based
In short: (§2)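 3D proliferation in the Eurofins Oncopanel, with a panel of 140 human cancer cell lines grown in Matrigel. The highest concentration tested was 25 μM. Each value is the mean of three replicates.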

[5] = Antiproliferative activity against human HLF cells in 2D growth culture; format: functional, cell-based; in short: as §1
[6] = test system: HT-3; test: Antiproliferative activity against human HT-3 cells in 3D growth culture; format: functional, cell-based; in short: as §2
[7] = test system: HOS; test: Antiproliferative activity against human HOS cells in 2D growth culture; format: functional, cell-based; in short: as §1
[8] = test system: Y79; test: Antiproliferative activity against human Y79 cells in 3D growth culture; format: functional, cell-based
In short: (§3)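 3D growth in matrigel, within a 140-cell-line panel of the Eurofins Oncopanel (mycoplasma negative, STR verified). Compound dosed across a concentration series with a top concentration of 25 μM. Each value is the mean of three replicates.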

[9] = test system: DMS-153; test: Antiproliferative activity against human DMS-153 cells expressing wild-type KRAS; format: functional, cell-based
In short: (§4)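 Proliferation of human lung cancer cell lines (NSCLC and others) with KRAS mutant or wild-type status. Compound was tested at concentrations up to 25 µM.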

[10] = test system: C32; test: Antiproliferative activity against human C32 cells in 3D growth culture; format: functional, cell-based; in short: as §2
[11] = Antiproliferative activity against human MT-3 cells in 3D growth culture; format: functional, cell-based; in short: as §2
[12] = test system: JAR; test: Antiproliferative activity against human JAR cells in 2D growth culture; format: functional, cell-based; in short: as §1
[13] = test system: SH-4; test: Antiproliferative activity against human SH-4 cells in 2D growth culture; format: functional, cell-based
In short: (§5)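 2D monolayer culture in the Eurofins Oncopanel of 240 cancer cell lines (mycoplasma negative, STR verified). Compound dosed across a concentration series with a top concentration of 25 μM. Each value is the mean of three replicates.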

[14] = test system: JAR; test: Antiproliferative activity against human JAR cells in 3D growth culture; format: functional, cell-based; in short: as §2
[15] = test system: 5637; test: Antiproliferative activity against human 5637 cells in 3D growth culture; format: functional, cell-based; in short: as §2
[16] = test system: DMS-53; test: Antiproliferative activity against human DMS-53 expressing wild-type KRAS; format: functional, cell-based; in short: as §4
[17] = test system: NCI-H2029; test: Antiproliferative activity against human NCI-H2029 cells expressing wild-type KRAS; format: functional, cell-based; in short: as §4
[18] = test system: NCI-H2081; test: Antiproliferative activity against human NCI-H2081 cells expressing wild-type KRAS; format: functional, cell-based; in short: as §4
[19] = test system: DK-MG; test: Antiproliferative activity against human DK-MG cells in 2D growth culture; format: functional, cell-based; in short: as §1
[20] = test system: SH-4; test: Antiproliferative activity against human SH-4 cells in 3D growth culture; format: functional, cell-based; in short: as §3
[21] = test system: HLE; test: Antiproliferative activity against human HLE cells in 2D growth culture; format: functional, cell-based; in short: as §1
[22] = test system: SK-LU-1; test: Antiproliferative activity against human SK-LU-1 cells expressing KRAS G12D mutant; format: functional, cell-based
[23] = test system: HT; test: Antiproliferative activity against human HT cells in 2D growth culture; format: functional, cell-based; in short: as §1
[24] = test system: Hs 766; test: Antiproliferative activity against human Hs 766T cells in 2D growth culture; format: functional, cell-based; in short: as §1
[25] = test system: C32; test: Antiproliferative activity against human C32 cells in 2D growth culture; format: functional, cell-based; in short: as §1
[26] = Antiproliferative activity against human SK-N-BE(2)-C cells in 3D growth culture; format: functional, cell-based; in short: as §3
[27] = test system: COR-L105; test: Antiproliferative activity against human COR-L105 cells expressing wild-type KRAS; format: functional, cell-based; in short: as §4
[28] = test system: RD; test: Antiproliferative activity against human RD cells in 2D growth culture; format: functional, cell-based; in short: as §1
[29] = Antiproliferative activity against human C4-1 cells in 2D growth culture; format: functional, cell-based; in short: as §1
[30] = test system: PC-3; test: Antiproliferative activity against human PC-3 cells in 3D growth culture; format: functional, cell-based; in short: as §2
[31] = test system: RKO; test: Antiproliferative activity against human RKO cells in 2D growth culture; format: functional, cell-based; in short: as §1
[32] = test system: PC-3; test: Antiproliferative activity against human PC-3 cells in 2D growth culture; format: functional, cell-based; in short: as §1
[33] = test system: DB; test: Antiproliferative activity against human DB cells in 2D growth culture; format: functional, cell-based; in short: as §1
[34] = test system: Hs 766; test: Antiproliferative activity against human Hs766T cells in 3D growth culture; format: functional, cell-based; in short: as §2
[35] = Antiproliferative activity against human C4-1 cells in 3D growth culture; format: functional, cell-based; in short: as §2
[36] = test system: J82; test: Antiproliferative activity against human J82 cells in 3D growth culture; format: functional, cell-based; in short: as §2
[37] = test system: SR; test: Antiproliferative activity against human SR cells in 2D growth culture; format: functional, cell-based; in short: as §5
[38] = test system: HepG2; test: Antiproliferative activity against human HepG2 cells; format: functional, cell-based
[39] = test system: U-266; test: Antiproliferative activity against human U266B1 cells in 2D growth culture; format: functional, cell-based; in short: as §5
[40] = Antiproliferative activity against human MT-3 cells in 2D growth culture; format: functional, cell-based; in short: as §1
[41] = test system: RKO; test: Antiproliferative activity against human RKO cells in 3D growth culture; format: functional, cell-based; in short: as §3
[42] = test system: RD; test: Antiproliferative activity against human RD cells in 3D growth culture; format: functional, cell-based; in short: as §2
[43] = test system: HT-3; test: Antiproliferative activity against human HT-3 cells in 2D growth culture; format: functional, cell-based; in short: as §1
[44] = test system: EM-2; test: Antiproliferative activity against human EM-2 cells in 2D growth culture; format: functional, cell-based; in short: as §1
[45] = test system: A549; test: Antiproliferative activity against human A549 cells expressing KRAS G12S mutant; format: functional, cell-based; in short: as §4
[46] = Antiproliferative activity against human A7 cells in 2D growth culture; format: functional, cell-based; in short: as §1
[47] = test system: 5637; test: Antiproliferative activity against human 5637 cells in 2D growth culture; format: functional, cell-based; in short: as §1
[48] = test system: AGS; test: Antiproliferative activity against human AGS cells in 2D growth culture; format: functional, cell-based; in short: as §1
[49] = test system: ES-2; test: Antiproliferative activity against human ES2 cells in 3D growth culture; format: functional, cell-based; in short: as §2
[50] = test system: DOHH-2; test: Antiproliferative activity against human DOHH-2 cells in 2D growth culture; format: functional, cell-based; in short: as §1
[51] = test system: H4; test: Antiproliferative activity against human H4 cells in 2D growth culture; format: functional, cell-based; in short: as §1
[52] = test system: T-24; test: Antiproliferative activity against human T24 cells in 2D growth culture; format: functional, cell-based; in short: as §5
[53] = test system: SHP77; test: Antiproliferative activity against human SHP77 cells expressing KRAS G12V mutant; format: functional, cell-based
[54] = test system: J82; test: Antiproliferative activity against human J82 cells in 2D growth culture; format: functional, cell-based; in short: as §1
[55] = test system: COR-L88; test: Antiproliferative activity against human COR-L88 cells expressing wild-type KRAS; format: functional, cell-based; in short: as §4
[56] = test system: MX1; test: Antiproliferative activity against human MX1 cells in 2D growth culture; format: functional, cell-based; in short: as §1
[57] = test system: Y79; test: Antiproliferative activity against human Y79 cells in 2D growth culture; format: functional, cell-based; in short: as §5
[58] = test system: KLE; test: Antiproliferative activity against human KLE cells in 2D growth culture; format: functional, cell-based; in short: as §1
[59] = test system: SW1573; test: Antiproliferative activity against human SW1573 cells expressing KRAS G12C mutant; format: functional, cell-based
[60] = test system: NCI-H23; test: Antiproliferative activity against human NCI-H23 cells expressing KRAS G12C mutant; format: functional, cell-based; in short: as §4
[61] = test system: NCI-H2122; test: Antiproliferative activity against human NCI-H2122 cells expressing KRAS G12C mutant; format: functional, cell-based; in short: as §4
[62] = Antiproliferative activity against human SK-N-BE(2)-C cells in 2D growth culture; format: functional, cell-based; in short: as §5
[63] = Antiproliferative activity against human BC1 cells in 2D growth culture; format: functional, cell-based; in short: as §1
[64] = test system: NCI-H441; test: Antiproliferative activity against human NCI-H441 cells expressing KRAS G12V mutant; format: functional, cell-based; in short: as §4

Sequence of Histone-lysine N-methyltransferase SMYD3 (Q9H7B4 whole entry): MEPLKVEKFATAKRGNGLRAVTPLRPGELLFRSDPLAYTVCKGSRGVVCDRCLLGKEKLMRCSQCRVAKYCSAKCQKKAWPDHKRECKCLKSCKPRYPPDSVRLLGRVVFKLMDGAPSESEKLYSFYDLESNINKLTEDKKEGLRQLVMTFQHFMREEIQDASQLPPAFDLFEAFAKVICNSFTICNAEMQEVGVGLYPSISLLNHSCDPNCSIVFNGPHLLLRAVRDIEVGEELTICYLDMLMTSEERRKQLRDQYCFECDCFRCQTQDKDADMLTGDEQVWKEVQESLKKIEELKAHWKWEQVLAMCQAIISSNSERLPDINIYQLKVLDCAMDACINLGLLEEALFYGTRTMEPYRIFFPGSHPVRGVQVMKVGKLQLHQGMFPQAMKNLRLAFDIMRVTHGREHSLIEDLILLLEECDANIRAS

O=C1Cc2cc(C(=O)N[C@H]3C[C@H]4CC[C@@H](C3)N4S(=O)(=O)CC3CCN(CCCC(F)(F)F)CC3)c(Cl)cc2N1
pIC50 [1]: 8.30

N[C@H]1CC[C@H](S(=O)(=O)N2[C@@H]3CC[C@H]2C[C@@H](NC(=O)c2cc(C4CC4)on2)C3)CC1
pIC50 [2]: < 4.60 | pIC50 [3]: < 4.60 | pIC50 [4]: < 4.60 | pIC50 [5]: < 4.60 | pIC50 [6]: < 4.60 | pIC50 [7]: < 4.60 | pIC50 [8]: < 4.60 | pIC50 [9]: < 4.70 | pIC50 [10]: < 4.60 | pIC50 [11]: < 4.60 | pIC50 [12]: < 4.60 | pIC50 [13]: < 4.60 | pIC50 [14]: < 4.60 | pIC50 [15]: < 4.60 | pIC50 [16]: < 4.70 | pIC50 [17]: < 4.70 | pIC50 [18]: < 4.70 | pIC50 [19]: < 4.60 | pIC50 [20]: < 4.60 | pIC50 [21]: < 4.60 | pIC50 [22]: < 4.70 | pIC50 [23]: < 4.60 | pIC50 [24]: < 4.60 | pIC50 [25]: < 4.60 | pIC50 [26]: < 4.60 | pIC50 [27]: < 4.70 | pIC50 [28]: < 4.60 | pIC50 [29]: < 4.60 | pIC50 [30]: < 4.60 | pIC50 [31]: < 4.60 | pIC50 [32]: < 4.60 | pIC50 [33]: < 4.60 | pIC50 [34]: < 4.60 | pIC50 [35]: < 4.60 | pIC50 [36]: < 4.60 | pIC50 [37]: < 4.60 | pIC50 [38]: < 4.40 | pIC50 [39]: < 4.60 | pIC50 [40]: < 4.60 | pIC50 [41]: < 4.60 | pIC50 [42]: < 4.60 | pIC50 [43]: < 4.60 | pIC50 [44]: < 4.60 | pIC50 [45]: < 4.70 | pIC50 [46]: < 4.60 | pIC50 [47]: < 4.60 | pIC50 [48]: < 4.60 | pIC50 [49]: < 4.60 | pIC50 [50]: < 4.60 | pIC50 [51]: < 4.60 | pIC50 [52]: < 4.60 | pIC50 [53]: < 4.70 | pIC50 [54]: < 4.60 | pIC50 [55]: < 4.70 | pIC50 [56]: < 4.60 | pIC50 [57]: < 4.60 | pIC50 [58]: < 4.60 | pIC50 [59]: < 4.70 | pIC50 [60]: < 4.70 | pIC50 [61]: < 4.70 | pIC50 [62]: < 4.60 | pIC50 [63]: < 4.60 | pIC50 [64]: < 4.70
